Columns and labels:
[1] = target: 5'-AMP-activated protein kinase catalytic subunit alpha-2 (Homo sapiens) (UniProt P54646); test: Binding affinity to wild-type human partial length AMPK alpha2 (M1 to E306 residues) expressed in bacterial expression system assessed as residual binding level at 1 uM by Kinomescan method relative to control
[2] = system: Serine/threonine-protein kinase B-raf (Homo sapiens), P15056 [V600E]; test: Binding affinity to human partial length BRAF V600E mutant (S429 to E741 residues) expressed in mammalian expression system assessed as residual binding level at 1 uM by Kinomescan method relative to control
Method in brief: (§1)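 KinomeScan active site-directed competition binding panel (468 kinases), compound tested at 1 μM. Result expressed as remaining kinase signal versus DMSO control (percent of control).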

[3] = target: Cyclin-dependent kinase 3 (Homo sapiens) (UniProt Q00526); test: Binding affinity to wild-type human full length CDK3 (M1 to H305 residues) expressed in bacterial expression system assessed as residual binding level at 1 uM by Kinomescan method relative to control
Method in brief: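 Active-site-directed KinomeScan competition binding panel covering 468 kinases, compound tested at 1 μM. Each readout is the kinase signal remaining with compound, expressed as a percentage of the DMSO control. […]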

[4] = target: Cyclin-dependent kinase-like 2 (Homo sapiens) (UniProt Q92772); test: Binding affinity to wild-type human partial length CDKL2 (M1 to D327 residues) expressed in bacterial expression system assessed as residual binding level at 1 uM by Kinomescan method relative to control
[5] = target: Serine/threonine-protein kinase Chk1 (Homo sapiens) (UniProt O14757); test: Binding affinity to wild-type human partial length CHEK1 (M1 to G289 residues) expressed in bacterial expression system assessed as residual binding level at 1 uM by Kinomescan method relative to control
[6] = target: Ephrin type-A receptor 5 (Homo sapiens) (UniProt P54756); test: Binding affinity to wild-type human partial length EPHA5 (T627 to V930 residues) expressed in bacterial expression system assessed as residual binding level at 1 uM by Kinomescan method relative to control
Method in brief: (§2)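 Active-site-directed competition binding panel of 468 kinases (KinomeScan), compound at 1 μM. The read-out is kinase remaining bound, given as a percentage of the DMSO control. […]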

[7] = target: Mitogen-activated protein kinase 6 (Homo sapiens) (UniProt Q16659); test: Binding affinity to wild-type human partial length ERK3 (M1 to P413 residues) expressed in bacterial expression system assessed as residual binding level at 1 uM by Kinomescan method relative to control
[8] = system: Receptor-type tyrosine-protein kinase FLT3 (Homo sapiens), P36888 [D835V]; test: Binding affinity to human partial length FLT3 D835V mutant (V592 to Y969 residues) expressed in bacterial expression system assessed as residual binding level at 1 uM by Kinomescan method relative to control; method in brief: as §1
[9] = system: Mast/stem cell growth factor receptor Kit (Homo sapiens), P10721 [D816V]; test: Binding affinity to human partial length KIT D816V mutant (I571 to D952 residues) expressed in bacterial expression system assessed as residual binding level at 1 uM by Kinomescan method relative to control; method in brief: as §1
[10] = target: Mitogen-activated protein kinase kinase kinase kinase 4 (Homo sapiens) (UniProt O95819); test: Binding affinity to wild-type human partial length MAP4K4 (M1 to R310 residues) expressed in bacterial expression system assessed as residual binding level at 1 uM by Kinomescan method relative to control
[11] = target: MAP kinase-interacting serine/threonine-protein kinase 2 (Homo sapiens) (UniProt Q9HBH9); test: Binding affinity to wild-type human partial length MKNK2 (G63 to S388 residues) expressed in mammalian expression system assessed as residual binding level at 1 uM by Kinomescan method relative to control; method in brief: as §2
[12] = system: Phosphatidylinositol 4,5-bisphosphate 3-kinase catalytic subunit alpha isoform (Homo sapiens), P42336 [H1047Y]; test: Binding affinity to human partial length PIK3CA H1047Y mutant (R108 to N1068 residues) expressed in mammalian expression system assessed as residual binding level at 1 uM by Kinomescan method relative to control; method in brief: as §1
[13] = system: Phosphatidylinositol 4,5-bisphosphate 3-kinase catalytic subunit alpha isoform (Homo sapiens), P42336 [Q546K]; test: Binding affinity to human partial length PIK3CA Q546K mutant (R108 to N1068 residues) expressed in mammalian expression system assessed as residual binding level at 1 uM by Kinomescan method relative to control; method in brief: as §1
[14] = target: Serine/threonine-protein kinase PLK4 (Homo sapiens) (UniProt O00444); test: Binding affinity to wild-type human partial length PLK4 (M1 to S273 residues) expressed in mammalian expression system assessed as residual binding level at 1 uM by Kinomescan method relative to control
[15] = target: Proto-oncogene tyrosine-protein kinase receptor Ret (Homo sapiens) (UniProt P07949); test: Binding affinity to wild-type human partial length RET (E713 to D1014 residues) expressed in bacterial expression system assessed as residual binding level at 1 uM by Kinomescan method relative to control
[16] = target: Ribosomal protein S6 kinase alpha-6 (Homo sapiens) (UniProt Q9UK32); test: Binding affinity to wild-type human partial length C-terminal RSK4 kinase domain 2 (I401 to Y711 residues) expressed in bacterial expression system assessed as residual binding level at 1 uM by Kinomescan method relative to control
Method in brief: (§3)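 KinomeScan, an active site-directed competition binding panel of 468 kinases. The test compound was at 1 μM. The readout is remaining kinase binding as a percentage of the DMSO control. Scores above 35% were treated as weak binding and not listed.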

[17] = target: Serine/threonine-protein kinase 33 (Homo sapiens) (UniProt Q9BYT3); test: Binding affinity to wild-type human full length STK33 (M1 to L514 residues) expressed in bacterial expression system assessed as residual binding level at 1 uM by Kinomescan method relative to control
[18] = target: Tyrosine-protein kinase Tec (Homo sapiens) (UniProt P42680); test: Binding affinity to wild-type human partial length TEC (L341 to D620 residues) expressed in bacterial expression system assessed as residual binding level at 1 uM by Kinomescan method relative to control
[19] = target: Non-receptor tyrosine-protein kinase TNK1 (Homo sapiens) (UniProt Q13470); test: Binding affinity to wild-type human full length TNK1 (M1 to P661 residues) expressed in bacterial expression system assessed as residual binding level at 1 uM by Kinomescan method relative to control; method in brief: as §3
[20] = target: Wee1-like protein kinase 2 (Homo sapiens) (UniProt P0C1S8); test: Binding affinity to wild-type human partial length WEE2 (M204 to K492 residues) expressed in bacterial expression system assessed as residual binding level at 1 uM by Kinomescan method relative to control

Chain of Serine/threonine-protein kinase B-raf (Homo sapiens), P15056 [V600E] (P15056 whole entry V600E, the tested form may be a part): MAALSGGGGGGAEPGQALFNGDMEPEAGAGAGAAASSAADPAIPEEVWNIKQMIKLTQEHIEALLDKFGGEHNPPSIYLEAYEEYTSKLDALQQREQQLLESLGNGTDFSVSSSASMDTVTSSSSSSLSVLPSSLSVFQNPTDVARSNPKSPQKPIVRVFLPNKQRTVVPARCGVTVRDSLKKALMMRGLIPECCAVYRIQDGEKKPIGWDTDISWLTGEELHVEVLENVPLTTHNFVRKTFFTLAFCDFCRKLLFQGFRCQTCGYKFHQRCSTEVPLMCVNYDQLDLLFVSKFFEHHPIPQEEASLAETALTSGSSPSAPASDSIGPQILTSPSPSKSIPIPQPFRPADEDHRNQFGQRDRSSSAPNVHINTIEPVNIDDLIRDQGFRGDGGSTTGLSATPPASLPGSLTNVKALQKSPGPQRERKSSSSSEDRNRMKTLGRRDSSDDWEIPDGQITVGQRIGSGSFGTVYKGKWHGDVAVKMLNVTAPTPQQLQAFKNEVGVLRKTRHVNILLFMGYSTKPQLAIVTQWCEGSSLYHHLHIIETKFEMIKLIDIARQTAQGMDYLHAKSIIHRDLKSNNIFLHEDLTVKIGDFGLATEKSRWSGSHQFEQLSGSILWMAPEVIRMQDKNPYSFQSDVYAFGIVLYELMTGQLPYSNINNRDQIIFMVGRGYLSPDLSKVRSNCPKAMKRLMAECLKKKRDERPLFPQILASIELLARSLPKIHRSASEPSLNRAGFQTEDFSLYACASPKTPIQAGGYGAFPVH
Chain of Phosphatidylinositol 4,5-bisphosphate 3-kinase catalytic subunit alpha isoform (Homo sapiens), P42336 [Q546K] (P42336 whole entry Q546K, the tested form may be a part, canonical isoform): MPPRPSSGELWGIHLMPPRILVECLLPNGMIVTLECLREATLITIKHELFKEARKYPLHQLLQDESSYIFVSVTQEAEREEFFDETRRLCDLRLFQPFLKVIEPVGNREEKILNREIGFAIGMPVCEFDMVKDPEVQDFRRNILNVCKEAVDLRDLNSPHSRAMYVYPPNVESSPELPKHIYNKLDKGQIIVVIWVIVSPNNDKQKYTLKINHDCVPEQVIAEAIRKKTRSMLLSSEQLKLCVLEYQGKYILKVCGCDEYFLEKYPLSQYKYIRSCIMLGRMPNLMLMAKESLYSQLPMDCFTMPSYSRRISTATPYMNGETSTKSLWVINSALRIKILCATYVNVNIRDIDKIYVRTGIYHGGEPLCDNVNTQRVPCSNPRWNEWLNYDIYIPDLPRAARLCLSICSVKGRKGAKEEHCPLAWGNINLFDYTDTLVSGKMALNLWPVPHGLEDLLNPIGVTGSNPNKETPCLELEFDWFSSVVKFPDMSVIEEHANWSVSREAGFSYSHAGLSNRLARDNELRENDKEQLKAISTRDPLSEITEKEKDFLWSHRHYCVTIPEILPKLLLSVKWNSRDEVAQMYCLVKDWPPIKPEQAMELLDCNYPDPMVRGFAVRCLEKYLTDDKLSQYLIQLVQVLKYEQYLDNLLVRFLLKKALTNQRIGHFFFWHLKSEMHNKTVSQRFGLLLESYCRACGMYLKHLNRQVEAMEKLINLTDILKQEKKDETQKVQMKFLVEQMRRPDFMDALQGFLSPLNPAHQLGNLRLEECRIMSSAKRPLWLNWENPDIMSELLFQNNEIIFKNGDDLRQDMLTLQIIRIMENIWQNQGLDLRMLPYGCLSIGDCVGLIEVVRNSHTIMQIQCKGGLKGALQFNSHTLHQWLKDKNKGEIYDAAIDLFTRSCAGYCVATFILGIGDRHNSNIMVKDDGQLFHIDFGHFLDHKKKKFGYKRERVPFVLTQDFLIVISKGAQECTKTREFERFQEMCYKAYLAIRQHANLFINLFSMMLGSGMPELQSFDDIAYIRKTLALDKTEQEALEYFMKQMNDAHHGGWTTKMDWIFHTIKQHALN
Chain of Non-receptor tyrosine-protein kinase TNK1 (Homo sapiens) (Q13470 whole entry, the tested form may be a part): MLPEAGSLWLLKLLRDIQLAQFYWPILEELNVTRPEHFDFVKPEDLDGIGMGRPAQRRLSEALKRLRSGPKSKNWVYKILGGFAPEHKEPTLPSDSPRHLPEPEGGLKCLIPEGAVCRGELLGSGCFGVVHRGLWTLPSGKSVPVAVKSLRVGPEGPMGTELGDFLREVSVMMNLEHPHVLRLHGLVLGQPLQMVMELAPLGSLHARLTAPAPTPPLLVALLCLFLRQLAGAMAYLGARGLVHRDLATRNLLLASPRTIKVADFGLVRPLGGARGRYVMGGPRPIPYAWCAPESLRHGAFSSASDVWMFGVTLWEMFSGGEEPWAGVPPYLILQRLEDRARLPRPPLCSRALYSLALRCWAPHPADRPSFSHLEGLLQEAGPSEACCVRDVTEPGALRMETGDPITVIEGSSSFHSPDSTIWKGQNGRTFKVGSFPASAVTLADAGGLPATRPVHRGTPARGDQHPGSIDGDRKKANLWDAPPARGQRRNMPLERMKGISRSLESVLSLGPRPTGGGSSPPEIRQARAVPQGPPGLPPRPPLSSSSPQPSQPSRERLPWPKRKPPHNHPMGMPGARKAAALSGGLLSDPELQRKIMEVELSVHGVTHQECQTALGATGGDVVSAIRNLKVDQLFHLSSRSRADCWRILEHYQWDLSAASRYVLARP
Chain of Proto-oncogene tyrosine-protein kinase receptor Ret (Homo sapiens) (P07949 whole entry, the tested form may be a part): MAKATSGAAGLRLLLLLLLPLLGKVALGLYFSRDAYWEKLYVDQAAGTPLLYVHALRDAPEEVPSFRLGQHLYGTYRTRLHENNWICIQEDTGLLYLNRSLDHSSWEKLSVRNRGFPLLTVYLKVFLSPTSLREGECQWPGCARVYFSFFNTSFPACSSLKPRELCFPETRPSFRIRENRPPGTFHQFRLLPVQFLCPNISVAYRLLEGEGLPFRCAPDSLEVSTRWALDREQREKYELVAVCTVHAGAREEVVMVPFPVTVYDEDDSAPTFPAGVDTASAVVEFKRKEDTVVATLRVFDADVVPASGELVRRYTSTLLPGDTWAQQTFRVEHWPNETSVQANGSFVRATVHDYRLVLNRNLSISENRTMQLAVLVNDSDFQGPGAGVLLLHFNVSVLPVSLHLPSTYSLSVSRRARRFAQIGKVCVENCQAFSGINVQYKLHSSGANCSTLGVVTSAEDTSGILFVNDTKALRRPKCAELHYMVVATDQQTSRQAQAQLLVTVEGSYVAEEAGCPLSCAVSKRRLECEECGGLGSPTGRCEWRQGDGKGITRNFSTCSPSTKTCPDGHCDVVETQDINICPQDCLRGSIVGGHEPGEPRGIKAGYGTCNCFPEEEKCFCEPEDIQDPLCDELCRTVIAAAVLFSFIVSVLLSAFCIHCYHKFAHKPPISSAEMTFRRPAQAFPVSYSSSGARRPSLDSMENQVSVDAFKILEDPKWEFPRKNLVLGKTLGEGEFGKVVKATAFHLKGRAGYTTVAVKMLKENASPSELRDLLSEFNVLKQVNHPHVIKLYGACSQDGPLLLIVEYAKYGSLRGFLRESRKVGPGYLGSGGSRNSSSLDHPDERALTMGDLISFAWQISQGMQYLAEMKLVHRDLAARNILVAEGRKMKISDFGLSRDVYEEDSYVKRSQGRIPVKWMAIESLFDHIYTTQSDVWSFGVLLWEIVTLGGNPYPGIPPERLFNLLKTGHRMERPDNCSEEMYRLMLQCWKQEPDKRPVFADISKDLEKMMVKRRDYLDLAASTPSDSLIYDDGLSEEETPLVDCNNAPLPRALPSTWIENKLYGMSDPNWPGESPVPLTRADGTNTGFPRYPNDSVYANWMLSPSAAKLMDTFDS
Chain of Tyrosine-protein kinase Tec (Homo sapiens) (P42680 whole entry, the tested form may be a part): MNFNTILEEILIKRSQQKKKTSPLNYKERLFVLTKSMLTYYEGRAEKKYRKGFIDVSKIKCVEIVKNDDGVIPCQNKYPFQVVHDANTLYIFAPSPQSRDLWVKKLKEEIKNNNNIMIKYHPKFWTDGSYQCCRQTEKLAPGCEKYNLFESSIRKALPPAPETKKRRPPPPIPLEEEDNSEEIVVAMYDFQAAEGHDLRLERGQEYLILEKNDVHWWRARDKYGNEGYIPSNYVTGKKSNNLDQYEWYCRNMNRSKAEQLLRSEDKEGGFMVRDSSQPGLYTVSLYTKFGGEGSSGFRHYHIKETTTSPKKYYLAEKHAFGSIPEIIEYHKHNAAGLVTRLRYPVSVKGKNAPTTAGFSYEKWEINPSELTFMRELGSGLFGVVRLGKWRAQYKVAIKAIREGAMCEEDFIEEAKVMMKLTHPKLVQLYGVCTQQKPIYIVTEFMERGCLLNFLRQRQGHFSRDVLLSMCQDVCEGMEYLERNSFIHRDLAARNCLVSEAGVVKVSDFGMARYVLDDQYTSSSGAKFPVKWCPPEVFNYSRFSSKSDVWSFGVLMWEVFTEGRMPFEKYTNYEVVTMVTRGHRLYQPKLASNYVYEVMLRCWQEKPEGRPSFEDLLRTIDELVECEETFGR
Chain of Cyclin-dependent kinase 3 (Homo sapiens) (Q00526 whole entry, looked up, the tested form may be a part): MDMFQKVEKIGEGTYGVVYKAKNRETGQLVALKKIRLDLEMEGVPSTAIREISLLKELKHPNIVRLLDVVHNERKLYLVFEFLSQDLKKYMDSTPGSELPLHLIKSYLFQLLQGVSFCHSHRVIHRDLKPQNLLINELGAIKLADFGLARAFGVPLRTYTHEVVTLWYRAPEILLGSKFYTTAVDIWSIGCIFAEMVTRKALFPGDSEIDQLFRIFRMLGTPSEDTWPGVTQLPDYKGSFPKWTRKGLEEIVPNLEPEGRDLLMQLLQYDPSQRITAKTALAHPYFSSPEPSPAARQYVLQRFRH
Chain of MAP kinase-interacting serine/threonine-protein kinase 2 (Homo sapiens) (Q9HBH9 whole entry, looked up, the tested form may be a part, canonical isoform): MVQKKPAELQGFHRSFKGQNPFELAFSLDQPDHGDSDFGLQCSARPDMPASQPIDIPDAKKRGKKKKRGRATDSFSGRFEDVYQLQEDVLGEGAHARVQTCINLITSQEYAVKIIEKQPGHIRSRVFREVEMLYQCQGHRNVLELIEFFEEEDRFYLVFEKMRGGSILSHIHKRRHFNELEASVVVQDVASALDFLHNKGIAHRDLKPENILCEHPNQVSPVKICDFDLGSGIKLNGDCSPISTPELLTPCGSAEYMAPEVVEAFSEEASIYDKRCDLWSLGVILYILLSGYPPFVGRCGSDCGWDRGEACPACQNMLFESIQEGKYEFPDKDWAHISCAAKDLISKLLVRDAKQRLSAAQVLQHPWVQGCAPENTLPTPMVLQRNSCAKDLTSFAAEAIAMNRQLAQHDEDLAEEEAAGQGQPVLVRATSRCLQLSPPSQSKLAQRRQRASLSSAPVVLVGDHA

Compound: C=CC(=O)Nc1ccccc1Nc1nc(Nc2ccc(N3CCN(C)CC3)cc2)ncc1C(=O)Nc1c(C)cccc1Cl
- Activity [1]: 100%
- Activity [2]: 100%
- Activity [3]: 100%
- Activity [4]: 100%
- Activity [5]: 100%
- Activity [6]: 78%
- Activity [7]: 100%
- Activity [8]: 91%
- Activity [9]: 100%
- Activity [10]: 100%
- Activity [11]: 97%
- Activity [12]: 100%
- Activity [13]: 100%
- Activity [14]: 92%
- Activity [15]: 100%
- Activity [16]: 96%
- Activity [17]: 100%
- Activity [18]: 95%
- Activity [19]: 29%
- Activity [20]: 100%

Source: ChEMBL document CHEMBL4354843, “Structure-Based Design of a Potent and Selective Covalent Inhibitor for SRC Kinase That Targets a P-Loop Cysteine” (J Med Chem, 2020)
